This is an account of results in ChEMBL document CHEMBL1146211, “Conformationally constrained analogues of diacylglycerol (DAG). 28. DAG-dioxolanones reveal a new additional interaction site in the C1b domain of PKC delta” (J Med Chem, 2007).

Calls of active or inactive are those of the source. No cut-off for these calls is given here.

Test [1] deals with T1, Protein kinase C delta type (Mus musculus, UniProt P28867). Description: Displacement of [3H]PDBu from mouse wild type C1b domain of PKCdelta expressed in Escherichia coli. In short, it runs like this:
(§1)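 Competitive displacement of [3H]PDBu from GST-tagged C1 domains of PKCδ (expressed in E. coli, IPTG-induced, spin-purified, stored in 30% glycerol at -70 °C). 18 °C for 10 min, PEG precipitation on ice, scintillation counting of pellet and supernatant. Ki from the lab's standard method. Three independent experiments.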

Test [2] concerns the target T1, Protein kinase C delta type. Description: Binding affinity to mouse PKC delta C1a Q27E mutant expressed in Escherichia coli. A digest of the protocol: as §1
Test [3] concerns the target Protein kinase C delta type (Mus musculus) (UniProt P28867). Description: Ratio of Ki for mouse PKCdelta C1b Q27E mutant to Ki for mouse wild type C1b domain of PKCdelta.
In test [4] the target is T1, Protein kinase C delta type. As to the kind of experiment: Binding affinity to mouse wild-type PKCdelta C1a expressed in Escherichia coli. A digest of the protocol:
as §1

In test [5] the target is Protein kinase C delta type (Mus musculus, UniProt P28867, Q257E). Description: Displacement of [3H]PDBu from mouse PKCdelta C1b Q27E mutant expressed in Escherichia coli. In short, it runs like this:
as §1

Test [6] has as its target Protein kinase C alpha type (Mus musculus, UniProt P20444). As to the kind of experiment: Displacement of [3H]PDBu from mouse recombinant PKCalpha expressed in Escherichia coli. A digest of the protocol: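 Recombinant full-length mouse PKCα, partially purified, is tested for competitive displacement of [3H]PDBu with phosphatidylserine (100 µg/mL), 4 mg/mL bovine IgG and 50 mM Tris-HCl pH 7.4. Incubation is 37 °C for 5 min, followed by polyethylene glycol precipitation on ice and scintillation counting of bound and free label. Ki is calculated by the lab's standard method, averaged over three independent experiments.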
(In general: Loss of bound radioactivity is the signal in a displacement assay; it reports binding, not function.)

Test [7] deals with Protein kinase C delta type (Mus musculus) (UniProt P28867). Description: Effect on membrane translocation of PKCdelta-GFP Q257E mutant in CHOK1 cells at 20 uM after 1 hr. The test is classed as functional, cell-based. To be noted: CHO-K1. A digest of the protocol: (§2)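 CHO-K1 cells grown at 37 °C, 5% CO2 in F-12 with 10% FBS and penicillin/streptomycin, transfected with GFP-fused PKCδ (wild type or Q257E); imaged 24 h later. Live confocal time series (488 nm excitation, 522/32 emission) in a perfusion chamber at 37 °C after ligand addition (test compound 20 µM; PMA 1 µM). Plasma- and internal-membrane GFP redistribution assessed visually.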
Protein kinase C delta type (Mus musculus), sequence (P28867 whole entry, looked up, the tested form may be a part): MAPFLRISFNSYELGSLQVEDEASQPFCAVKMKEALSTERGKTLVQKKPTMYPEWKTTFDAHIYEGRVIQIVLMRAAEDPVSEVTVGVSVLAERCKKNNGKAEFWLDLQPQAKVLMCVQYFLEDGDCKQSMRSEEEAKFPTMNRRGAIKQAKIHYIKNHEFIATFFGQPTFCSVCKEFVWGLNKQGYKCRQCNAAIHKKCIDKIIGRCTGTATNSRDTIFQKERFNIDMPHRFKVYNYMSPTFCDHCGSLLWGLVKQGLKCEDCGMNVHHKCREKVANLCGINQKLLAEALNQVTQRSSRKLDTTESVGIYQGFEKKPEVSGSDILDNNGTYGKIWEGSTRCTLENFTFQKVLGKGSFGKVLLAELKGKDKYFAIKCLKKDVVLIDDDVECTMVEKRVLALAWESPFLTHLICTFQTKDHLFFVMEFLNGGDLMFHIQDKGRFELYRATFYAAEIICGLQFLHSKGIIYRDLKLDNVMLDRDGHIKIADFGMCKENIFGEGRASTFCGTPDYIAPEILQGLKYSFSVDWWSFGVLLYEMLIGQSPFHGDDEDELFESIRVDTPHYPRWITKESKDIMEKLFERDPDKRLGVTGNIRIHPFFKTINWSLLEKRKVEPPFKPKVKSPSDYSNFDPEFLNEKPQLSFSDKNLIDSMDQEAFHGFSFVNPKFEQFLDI

The target is the same in test [8]. Description: Effect on membrane translocation of wildype full length PKCdelta-GFP in CHOK1 cells at 20 uM within 5 mins. To be noted: CHO-K1. The test is classed as functional, cell-based. In short, it runs like this: as §2

T1 sequence (P28867 whole entry, the tested form may be a part): as the sequence (P28867 whole entry, looked up, the tested form may be a part) above
Protein kinase C delta type (Mus musculus, UniProt P28867, Q257E), sequence (P28867 whole entry Q257E): as the sequence (P28867 whole entry, looked up, the tested form may be a part) above, with Q257E counted along it

In the case of `CC(C)CC(C/C=C1/CC(CO)(COC(=O)C(C)(C)C)OC1=O)CC(C)C` (centres undefined), the Ki (in general, the equilibrium dissociation constant of an inhibitor or competing ligand from its target) in test [1] came out at 1.15 nM; in test [2] it was 476 nM; in test [4], 1.21 nM; in test [5] it was 44.8 nM; in test [6] it was 2.9 nM. Besides, the Ratio Ki in test [3] was 39.

For `CC(C)CC(C/C=C1/OC(CO)(COC(=O)C(C)(C)C)OC1=O)CC(C)C` (centres undefined), the Ki in test [1] was determined as 0.82 nM; in test [2] it was 1570 nM; in test [4] it was 4.31 nM; in test [5] it was 2510 nM. Besides, in test [7], the result was inactive. Further, the Ratio Ki in test [3] turned out to be 3070. The outcome in test [8] was Active.

In the case of `CC(C)CC(=O)OCC1(CO)OC(=O)/C(=C\CC(CC(C)C)CC(C)C)O1` (centres undefined), the Ki in test [1] stood at 2.82 nM; in test [5], 3460 nM; in test [6], 19.8 nM. Also, the Ratio Ki in test [3] is 1230.

On to `CC(C)C/C=C1/OC(CO)(COC(=O)CC(CC(C)C)CC(C)C)OC1=O` (centres undefined), for which the Ki is 0.9 nM in test [1] and 1720 nM in test [5]. In addition, in test [3], the Ratio Ki worked out at 1910.

In the case of `CC(C)CC=C1OC(CO)(COC(=O)CC(CC(C)C)CC(C)C)OC1=O` (centres undefined), in test [6], the Ki came out at 5.78 nM.

Take `CC(C)CC(=O)OCC1(CO)C/C(=C/CC(CC(C)C)CC(C)C)C(=O)O1` (centres undefined): the Ki in test [1] worked out at 0.96 nM; in test [5] it was 53 nM; in test [6], 3.49 nM. Moreover, in test [3], the Ratio Ki amounted to 55.

`CCCC(=O)O[C@@H]1[C@@H](C)[C@@]2(O)[C@@H](C=C(CO)C[C@]3(O)C(=O)C(C)=C[C@@H]23)[C@@H]2C(C)(C)[C@]12OC(=O)CCC`: the Ki was 0.33 nM in test [1] and 6.2 nM in test [5]. Also, the Kd (commonly the constant that tells how readily two partners part at equilibrium) in test [2] is 383 nM; in test [4], 2.04 nM.

As for `CC(C)CC(CC=C1OC(CO)(COC(=O)C(C)(C)C)OC1=O)CC(C)C` (centres undefined), the Ki in test [6] was found to be 6.41 nM.

Take `CC(C)C/C=C1/CC(CO)(COC(=O)CC(CC(C)C)CC(C)C)OC1=O` (centres undefined): the Ki was 2.13 nM in test [1], 73.7 nM in test [5] and 3.07 nM in test [6]. Further, the Ratio Ki in test [3] came to 35.
